Measurements reported in ChEMBL document CHEMBL3351346, “Design, synthesis, structure-function relationship, bioconversion, and pharmacokinetic evaluation of ertapenem prodrugs” (J Med Chem, 2014).

Tests used:
Rattus norvegicus [1] = assay: AUC (0 to 8 hrs) in fasted Sprague-Dawley rat at 10 mg/kg dosed through intraduodenal route by LC-MS/MS method; format: ADME, organism-based, Plasma; design: time < 8 hr, dose 10 mg/kg, route intraduodenal; conditions: in vivo, other, 8 h, BLD = below limit of detection
How it was run: (§1)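 Prodrugs were given intraduodenally to bypass stomach acid. Plasma was sampled at intervals over 8 h, and parent prodrug, the two monoester metabolites and ertapenem were quantified by LC-MS/MS. The lower limit of quantitation was 5 nM. AUC(0–8) was used, and it differed from AUC(0–∞) by ±20%. Vehicles were 30% Captisol or 0.5% methylcellulose, as solution or suspension depending on compound.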

Rattus norvegicus [2] = assay: Oral bioavailability in fasted Sprague-Dawley rat assessed as ertapenem level at 10 mg/kg dosed through intraduodenal route by LC-MS/MS method; format: ADME, organism-based; conditions: in vivo
How it was run: (§2)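 After intraduodenal dosing, plasma over 8 h was analysed by LC-MS/MS. Bioavailability was calculated as dose-normalized AUC of ertapenem formed from the prodrug divided by dose-normalized AUC of ertapenem dosed iv. Vehicle was 30% Captisol or 0.5% methylcellulose.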

Canis familiaris [3] = assay: AUC (0 to 8 hrs) in fasted Beagle dog assessed as 8-OH, benzoate ester level at 10 mg/kg dosed through intraduodenal route by LC-MS/MS method; format: ADME, organism-based, Canis lupus familiaris, Plasma; design: time < 8 hr, dose 10 mg/kg, route intraduodenal; conditions: in vivo, other; how it was run: as §1
[4] = Stability in pH 6.5 simulated gastrointestinal fluid assessed as compound remaining at 50 uM after 3 hrs by LC-MS/MS method; format: ADME; conditions: read-out: Stability
How it was run: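 Compounds at 50 μM were incubated in fasted-state simulated intestinal fluid (FaSSIF, pH 6.5) for over 3 h. Percent remaining was determined by LC-MS/MS.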

[5] = Stability in pH 2.0 simulated gastric fluid assessed as compound degradation to beta-lactam ring open products at 1 uM after 60 mins by LC-MS/MS method; format: ADME; conditions: read-out: Drug degradation
How it was run: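 Incubation was in simulated gastric fluid (SGF, pH 2.0) for 60 min, with loss to the β-lactam ring-opened product measured by LC-MS/MS.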

Canis familiaris [6] = assay: Oral bioavailability in fasted Beagle dog assessed as ertapenem level at 10 mg/kg dosed through intraduodenal route by LC-MS/MS method; format: ADME, organism-based, Canis lupus familiaris; conditions: in vivo; how it was run: as §2
Canis familiaris [7] = assay: AUC (0 to 8 hrs) in fasted Beagle dog assessed as 8-OH, C-3 ester level at 10 mg/kg dosed through intraduodenal route by LC-MS/MS method; format: ADME, organism-based, Canis lupus familiaris, Plasma; design: time < 8 hr, dose 10 mg/kg, route intraduodenal; conditions: in vivo, other; how it was run: as §1
Canis familiaris [8] = assay: Oral bioavailability in fasted Beagle dog assessed as assessed as ertapenem and monoetser metabolites level at 10 mg/kg dosed through intraduodenal route by LC-MS/MS method; format: ADME, organism-based, Canis lupus familiaris; conditions: in vivo
How it was run: (§3)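 Total absorption followed intraduodenal dosing with LC-MS/MS of plasma over 8 h. It was calculated as the combined dose-normalized AUC of circulating parent prodrug, ertapenem and two monoesters, divided by dose-normalized AUC of ertapenem given iv. Vehicle was 30% Captisol or 0.5% methylcellulose.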

Canis familiaris [9] = assay: AUC (0 to 8 hrs) in fasted Beagle dog at 10 mg/kg dosed through intraduodenal route by LC-MS/MS method; format: ADME, organism-based, Canis lupus familiaris, Plasma; design: time < 8 hr, dose 10 mg/kg, route intraduodenal; conditions: in vivo, other, 8 h; how it was run: as §1
Rattus norvegicus [10] = assay: Oral bioavailability in fasted Sprague-Dawley rat assessed as ertapenem and monoetser metabolites level at 10 mg/kg dosed through intraduodenal route by LC-MS/MS method; format: ADME, organism-based; conditions: in vivo; how it was run: as §3
Rattus norvegicus [11] = assay: AUC (0 to 8 hrs) in fasted Sprague-Dawley rat assessed as 8-OH, benzoate ester level at 10 mg/kg dosed through intraduodenal route by LC-MS/MS method; format: ADME, organism-based, Plasma; design: time < 8 hr, dose 10 mg/kg, route intraduodenal; conditions: in vivo, other, BLD = below limit of detection; how it was run: as §1
[12] = Stability in pH 7.4 phosphate buffer assessed as compound remaining at 50 uM after 3 hrs by LC-MS/MS method; format: physicochemical; conditions: read-out: Stability
Rattus norvegicus [13] = assay: AUC (0 to 8 hrs) in fasted Sprague-Dawley rat assessed as 8-OH, C-3 ester level at 10 mg/kg dosed through intraduodenal route by LC-MS/MS method; format: ADME, organism-based, Plasma; design: time < 8 hr, dose 10 mg/kg, route intraduodenal; conditions: in vivo, other, BLD = below limit of detection; how it was run: as §1
Rattus norvegicus [14] = assay: Oral bioavailability in fasted Sprague-Dawley rat assessed as ertapenem and monoetser metabolites level at 7.4 mg/kg dosed through intraduodenal route by LC-MS/MS method; format: ADME, organism-based; conditions: in vivo; how it was run: as §3
Rattus norvegicus [15] = assay: AUC (0 to 8 hrs) in fasted Sprague-Dawley rat assessed as ertapenem level at 7.4 mg/kg dosed through intraduodenal route by LC-MS/MS method; format: ADME, organism-based, Plasma; design: time < 8 hr, dose 7.4 mg/kg, route intraduodenal; conditions: in vivo, other; how it was run: as §1
Rattus norvegicus [16] = assay: AUC (0 to 8 hrs) in fasted Sprague-Dawley rat at 7.4 mg/kg dosed through intraduodenal route by LC-MS/MS method; format: ADME, organism-based, Plasma; design: time < 8 hr, dose 7.4 mg/kg, route intraduodenal; conditions: in vivo, other, BLD = below limit of detection; how it was run: as §1
Rattus norvegicus [17] = assay: Oral bioavailability in fasted Sprague-Dawley rat assessed as ertapenem level at 7.4 mg/kg dosed through intraduodenal route by LC-MS/MS method; format: ADME, organism-based; conditions: in vivo; how it was run: as §2
[18] = Stability in rat plasma assessed as compound remaining at 50 uM at 37 degC after 60 mins by LC-MS/MS method; format: ADME, cell-free; conditions: read-out: Stability
How it was run: (§4)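 Prodrugs were incubated in rat or human plasma for 60 min. Disappearance of prodrug and concomitant appearance of ertapenem were followed by LC-MS/MS, and in selected cases monoesters from partial hydrolysis were also monitored. Ertapenem itself was incubated the same way as a control.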

Rattus norvegicus [19] = assay: AUC (0 to 8 hrs) in fasted Sprague-Dawley rat assessed as 8-OH, C-3 ester level at 4.41 mg/kg dosed through intraduodenal route by LC-MS/MS method; format: ADME, organism-based, Plasma; design: time < 8 hr, dose 4.41 mg/kg, route intraduodenal; conditions: in vivo, other; how it was run: as §1
Rattus norvegicus [20] = assay: AUC (0 to 8 hrs) in fasted Sprague-Dawley rat assessed as 8-OH, benzoate ester level at 4.41 mg/kg dosed through intraduodenal route by LC-MS/MS method; format: ADME, organism-based, Plasma; design: time < 8 hr, dose 4.41 mg/kg, route intraduodenal; conditions: in vivo, other; how it was run: as §1
Rattus norvegicus [21] = assay: AUC (0 to 8 hrs) in fasted Sprague-Dawley rat assessed as ertapenem level at 4.41 mg/kg dosed through intraduodenal route by LC-MS/MS method; format: ADME, organism-based, Plasma; design: time < 8 hr, dose 4.41 mg/kg, route intraduodenal; conditions: in vivo, other; how it was run: as §1
Rattus norvegicus [22] = assay: Oral bioavailability in fasted Sprague-Dawley rat assessed as ertapenem level at 4.41 mg/kg dosed through intraduodenal route by LC-MS/MS method; format: ADME, organism-based; conditions: in vivo; how it was run: as §2
[23] = AUC (0 to 8 hrs) in fasted Sprague-Dawley rat at 4.41 mg/kg dosed through intraduodenal route by LC-MS/MS method; format: ADME, organism-based; design: time < 8 hr, dose 4.41 mg/kg, route intraduodenal; conditions: plasma; how it was run: as §1
Rattus norvegicus [24] = assay: Oral bioavailability in fasted Sprague-Dawley rat assessed as ertapenem and monoetser metabolites level at 4.41 mg/kg dosed through intraduodenal route by LC-MS/MS method; format: ADME, organism-based; conditions: in vivo; how it was run: as §3
[25] = Stability in human plasma assessed as compound remaining at 50 uM at 37 degC after 60 mins by LC-MS/MS method; format: ADME, cell-free; conditions: read-out: Stability; how it was run: as §4
Canis familiaris [26] = assay: AUC (0 to 8 hrs) in fasted Beagle dog assessed as ertapenem level at 10 mg/kg dosed through intraduodenal route by LC-MS/MS method; format: ADME, organism-based, Canis lupus familiaris, Plasma; design: time < 8 hr, dose 10 mg/kg, route intraduodenal; conditions: in vivo, other; how it was run: as §1
Rattus norvegicus [27] = assay: AUC (0 to 8 hrs) in fasted Sprague-Dawley rat assessed as ertapenem level at 10 mg/kg dosed through intraduodenal route by LC-MS/MS method; format: ADME, organism-based, Plasma; design: time < 8 hr, dose 10 mg/kg, route intraduodenal; conditions: in vivo, other; how it was run: as §1

Row | AUC (Rattus norvegicus [1]) | F (Rattus norvegicus [2]) [%] | AUC (Canis familiaris [3]; BLD = below limit of detection) | remaining at 3 h, 50 µM [4] [%] | degraded at 1 h, 1 µM [5] [%] | F (Canis familiaris [6]) [%] | AUC (Canis familiaris [7]) [µM·h] | F (Canis familiaris [8]) [%] | AUC (Canis familiaris [9]; BLD = below limit of detection) | F (Rattus norvegicus [10]) [%] | AUC (Rattus norvegicus [11]) | remaining at 3 h, 50 µM [12] [%] | AUC (Rattus norvegicus [13]) | remaining at 1 h, 50 µM [18] [%] | remaining at 1 h, 50 µM [25] [%] | AUC (Rattus norvegicus [27]) [µM·h] | SMILES | further results
1 | BLD | 0.4 | BLD | > 95 | > 25 | 3 | < 0.1 | 3.07 | BLD | 0.4 | BLD | > 95 | BLD |  |  |  | C[C@@H](O)[C@H]1C(=O)N2C(C(=O)OCOC(=O)C(C)(C)C)=C(S[C@@H]3CN[C@H](C(=O)Nc4cccc(C(=O)OCOC(=O)C(C)(C)C)c4)C3)[C@H](C)[C@H]12 | 
2 |  |  |  | > 95 | > 25 |  |  |  |  |  |  | > 95 |  | 0 |  |  | Cc1oc(=O)oc1COC(=O)C1=C(S[C@@H]2CN[C@H](C(=O)Nc3cccc(C(=O)OCc4oc(=O)oc4C)c3)C2)[C@H](C)[C@@H]2[C@@H]([C@@H](C)O)C(=O)N12 | F (Rattus norvegicus [14]): 0.8%; AUC (Rattus norvegicus [15]): 0.3 µM·h; AUC (Rattus norvegicus [16]): BLD; F (Rattus norvegicus [17]): 0.8%
3 |  |  |  | > 95 | > 25 | 18.1 | 2.2 | 31.3 |  |  |  | > 95 |  |  |  |  | CCOC(=O)C1=C(S[C@@H]2CN[C@H](C(=O)Nc3cccc(C(=O)OCC)c3)C2)[C@H](C)[C@@H]2[C@@H]([C@@H](C)O)C(=O)N12 | AUC (Rattus norvegicus [19]): 0.1 µM·h; AUC (Canis familiaris [3]): 3.3 µM·h; AUC (Rattus norvegicus [20]): 0.4 µM·h; AUC (Canis familiaris [9]): 5 µM·h; AUC (Rattus norvegicus [21]): 1.5 µM·h; F (Rattus norvegicus [22]): 5%; AUC(0-t) at 8 h [23]: 0.06 µM·h; F (Rattus norvegicus [24]): 6.6%
4 | BLD | 1.8 | BLD | > 95 | > 25 | 3.6 |  | 3.6 | BLD | 1.8 | BLD | > 95 | BLD | 1 | 8 | 0.9 | CC(C)C(=O)OCOC(=O)C1=C(S[C@@H]2CN[C@H](C(=O)Nc3cccc(C(=O)OCOC(=O)C(C)C)c3)C2)[C@H](C)[C@@H]2[C@@H]([C@@H](C)O)C(=O)N12 | AUC (Canis familiaris [26]): 2.2 µM·h; AUC (Canis familiaris [7]; BLD = below limit of detection): BLD
5 | BLD | 1.2 |  | > 95 | > 25 |  |  |  |  | 1.2 |  | > 95 | BLD | 0 | 15 | 0.7 | CC(C)C(=O)OCOC(=O)C1=C(S[C@@H]2CN[C@H](C(=O)Nc3cccc(C(=O)[O-])c3)C2)[C@H](C)[C@@H]2[C@@H]([C@@H](C)O)C(=O)N12.[Na+] | 
